This note sets out measurements from ChEMBL document CHEMBL4371006, “Discovery of N-[4-(Quinolin-4-yloxy)phenyl]benzenesulfonamides as Novel AXL Kinase Inhibitors” (J Med Chem, 2018).

Structures are written as SMILES. Active and inactive are the calls of the source. The rule behind the calls is not given here.

One data set concerns MDA-MB-231. Briefly: Antimetastatic activity against human MDA-MB-231 cells xenografted in mouse assessed as reduction in lung metastasis at 30 mg/kg, ip bid measured 3 times per week starting at day 12 by hematoxylin and eosin staining based assay relative to control. Type of data set: functional. Set-up: scale not given: the % may be the effect or the level left. The procedure, abridged:
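Female SCID/Beige mice inoculated with 2 x 10^6 MDA-MB-231 cells in HBSS:Matrigel (1:1) into third mammary fat pad under ketamine/xylazine. Test agent 30 mg/kg ip twice daily (12 h apart) in PEG400/H2O 70:30, or paclitaxel 10 mg/kg iv three times weekly; 10 mice/group. Tumors measured three times weekly from day 12; lungs and lymph nodes excised, formalin-fixed, nodes H&E-scored (mean ± SEM).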
(In xenograft studies the graft and the host belong to different species.)

Data set [1] can be described thus: Apparent permeability from apical to basolateral side in human Caco2 cells at 10 uM after 2 hrs by LC-MS/MS analysis. Type of data set: ADME, cell-based. The note with it: Caco-2. The essentials:
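Caco-2 cells differentiated three weeks in 96-well format, monolayer integrity checked by Lucifer yellow transport. Compound at 10 µM for 2 h; apical buffer HBSS/10 mM HEPES/glucose pH 6.5 with 100 µM Lucifer yellow, basolateral buffer pH 7.4. Papp = (dQ/dt)/C0A; efflux ratio Papp(B→A)/Papp(A→B).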

Data set [2] has as its target Mitogen-activated protein kinase kinase kinase kinase 4 (Homo sapiens, UniProt O95819). Briefly: Binding affinity to MAP4K4 in SILAC-labeled human MDA-MB-231 cells lysate by mass spectrometry based kinAffinity assay. Type of data set: subcellular. The procedure, abridged: (§1)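 Chemical proteomics: MDA-MB-231 lysate bound to matrix of immobilized broad kinase inhibitors at several densities (BC50), then competed with increasing free compound (CC50); proteins quantified by mass spectrometry, Kd via Cheng-Prusoff. Two competition formats run in parallel to check equilibrium.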

Data set [3] is described as follows: Toxicity in SCID/beige mouse xenografted with human MDA-MB-231 cells assessed as body weight gain at 30 mg/kg, ip bid measured 3 times per week starting at day 12. Type of data set: organism-based. The note with it: in vivo.
The nature of data set [4]: Protein binding in mouse plasma. Type of data set: ADME, cell-free. The note with it: read-out: PPB (converted).
Data set [5] can be described thus: Apparent volume of distribution in mouse at 3 mg/kg, iv by LC/MS/MS analysis. The note with it: in vivo, read-out: Vz.
Data set [6] deals with Cyclin-dependent kinase 17 (Homo sapiens, UniProt Q00537). Briefly: Binding affinity to PCTK2 in SILAC-labeled human MDA-MB-231 cells lysate by mass spectrometry based kinAffinity assay. Type of data set: subcellular. The essentials:
(§2)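 MDA-MB-231 lysate applied to KinAffinity matrix of immobilized broadband kinase inhibitors at graded densities to obtain BC50 per target. Competition then run with increasing free compound to give CC50; Kd derived by Cheng-Prusoff. Two competition experiments in parallel to check equilibrium, one with lysate pre-incubated with compound before adding matrix. Quantitation by mass spectrometry.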

Data set [7] concerns the target Mitogen-activated protein kinase kinase kinase 3 (Homo sapiens, UniProt Q99759). As to the kind of experiment: Binding affinity to MAP3K3 in SILAC-labeled human MDA-MB-231 cells lysate by mass spectrometry based kinAffinity assay. Type of data set: subcellular. The essentials: as §1
The target of data set [8] is Proto-oncogene tyrosine-protein kinase Src (Homo sapiens, UniProt P12931). As to the kind of experiment: Binding affinity to SRC in SILAC-labeled human MDA-MB-231 cells lysate by mass spectrometry based kinAffinity assay. Type of data set: subcellular. The procedure, abridged: as §2
The target in a further data set is LIM domain kinase 2 (Homo sapiens, UniProt P53671). Briefly: Binding affinity to LIMK2 in SILAC-labeled human MDA-MB-231 cells lysate by mass spectrometry based kinAffinity assay. Type of data set: subcellular. The procedure, abridged: as §1
For data set [9], the target named is Hepatocyte growth factor receptor (Homo sapiens, UniProt P08581). As to the kind of experiment: Binding affinity to MET in SILAC-labeled human MDA-MB-231 cells lysate by mass spectrometry based kinAffinity assay. Type of data set: subcellular. The procedure, abridged: as §1
The target in data set [10] is Dual specificity mitogen-activated protein kinase kinase 5 (Homo sapiens, UniProt Q13163). Briefly: Binding affinity to MAP2K5 in SILAC-labeled human MDA-MB-231 cells lysate by mass spectrometry based kinAffinity assay. Type of data set: subcellular. The essentials:
as §1

For data set [11], the target named is 5-azacytidine-induced protein 2 (Homo sapiens, UniProt Q9H6S1). Briefly: Binding affinity to AZI2 in SILAC-labeled human MDA-MB-231 cells lysate by mass spectrometry based kinAffinity assay. Type of data set: subcellular. The procedure, abridged:
as §1

The target of data set [12] is Serine/threonine-protein kinase TBK1 (Homo sapiens, UniProt Q9UHD2). As to the kind of experiment: Binding affinity to TBK1 in SILAC-labeled human MDA-MB-231 cells lysate by mass spectrometry based kinAffinity assay. Type of data set: subcellular. The procedure, abridged: as §2
The target in data set [13] is TANK-binding kinase 1-binding protein 1 (Homo sapiens, UniProt A7MCY6). As to the kind of experiment: Binding affinity to TBKBP1 in SILAC-labeled human MDA-MB-231 cells lysate by mass spectrometry based kinAffinity assay. Type of data set: subcellular. The procedure, abridged: as §2
Data set [14] has as its target Epithelial discoidin domain-containing receptor 1 (Homo sapiens) (UniProt Q08345). As to the kind of experiment: Inhibition of DDR1 (unknown origin) using biotinylated peptide as substrate at 10 uM by TR-FRET assay. A general note: In TR-FRET formats the signal depends on donor and acceptor labels being close together.
The target in data set [15] is Tyrosine-protein kinase JAK3 (Homo sapiens) (UniProt P52333). As to the kind of experiment: Inhibition of JAK3 (unknown origin) using fluorescence labeled peptide as substrate at 10 uM by IMAP assay. The procedure, abridged: (§3)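 Kinase selectivity profiling, run by a contract lab, with the test compound at 10 µmol/L in triplicate. In the IMAP format, the kinase phosphorylates a fluorescently labelled substrate peptide in solution. A binding solution of trivalent metal-based nanoparticles is then added to capture the phosphopeptide, and the drop in rotational speed is read as fluorescence polarization. Results are given as percent inhibition of each kinase.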

Data set [16] concerns the target Receptor-type tyrosine-protein kinase FLT3 (Homo sapiens) (UniProt P36888). As to the kind of experiment: Inhibition of FLT3 (unknown origin) using biotinylated peptide as substrate at 10 uM by TR-FRET assay.
Data set [17] addresses Insulin receptor (Homo sapiens) (UniProt P06213). As to the kind of experiment: Inhibition of INSR (unknown origin) using fluorescently-labeled peptide as substrate at 10 uM by IMAP fluorescence polarization assay. (In general: Fluorescence polarisation rises when a labelled molecule tumbles more slowly, as on binding a larger partner.)
Data set [18] has as its target Proto-oncogene tyrosine-protein kinase receptor Ret (Homo sapiens) (UniProt P07949). As to the kind of experiment: Inhibition of RET (unknown origin) using fluorescently-labeled peptide as substrate at 10 uM by IMAP fluorescence polarization assay.
The target of data set [19] is Epithelial discoidin domain-containing receptor 1 (Homo sapiens) (UniProt Q08345). As to the kind of experiment: Binding affinity to DDR1 (unknown origin) at 10 uM.
The target of data set [20] is Tyrosine-protein kinase SYK (Homo sapiens) (UniProt P43405). As to the kind of experiment: Inhibition of SYK (unknown origin) using fluorescence labeled peptide as substrate at 10 uM by IMAP assay. The procedure, abridged: as §3
Data set [21] in a line: Antitumor activity against AXL expressing mouse MXT cells allografted in mouse assessed as survival time at 15 mg/kg, ip qd administered 21 consecutive days. Type of data set: functional. The procedure, abridged: (§4)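 MXT mammary tumour cells implanted subcutaneously and staged to about 125 mm3. Dosing then began: once daily ip for 21 consecutive days, at 5 or 15 mg/kg, alongside a vehicle group, with 7 animals per group. Survival in days was recorded for each animal and given as mean ± SD, and as T/C% against the vehicle group (vehicle = 100%).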

Data set [22] in a line: Antitumor activity against AXL expressing mouse MXT cells allografted in mouse assessed as prolongation of survival time at 5 to 15 mg/kg, ip qd administered 21 consecutive days. Type of data set: functional. The note with it: read-out: MED. The essentials: as §4

Sequence of Epithelial discoidin domain-containing receptor 1 (Homo sapiens) (Q08345 whole entry, the tested form may be a part): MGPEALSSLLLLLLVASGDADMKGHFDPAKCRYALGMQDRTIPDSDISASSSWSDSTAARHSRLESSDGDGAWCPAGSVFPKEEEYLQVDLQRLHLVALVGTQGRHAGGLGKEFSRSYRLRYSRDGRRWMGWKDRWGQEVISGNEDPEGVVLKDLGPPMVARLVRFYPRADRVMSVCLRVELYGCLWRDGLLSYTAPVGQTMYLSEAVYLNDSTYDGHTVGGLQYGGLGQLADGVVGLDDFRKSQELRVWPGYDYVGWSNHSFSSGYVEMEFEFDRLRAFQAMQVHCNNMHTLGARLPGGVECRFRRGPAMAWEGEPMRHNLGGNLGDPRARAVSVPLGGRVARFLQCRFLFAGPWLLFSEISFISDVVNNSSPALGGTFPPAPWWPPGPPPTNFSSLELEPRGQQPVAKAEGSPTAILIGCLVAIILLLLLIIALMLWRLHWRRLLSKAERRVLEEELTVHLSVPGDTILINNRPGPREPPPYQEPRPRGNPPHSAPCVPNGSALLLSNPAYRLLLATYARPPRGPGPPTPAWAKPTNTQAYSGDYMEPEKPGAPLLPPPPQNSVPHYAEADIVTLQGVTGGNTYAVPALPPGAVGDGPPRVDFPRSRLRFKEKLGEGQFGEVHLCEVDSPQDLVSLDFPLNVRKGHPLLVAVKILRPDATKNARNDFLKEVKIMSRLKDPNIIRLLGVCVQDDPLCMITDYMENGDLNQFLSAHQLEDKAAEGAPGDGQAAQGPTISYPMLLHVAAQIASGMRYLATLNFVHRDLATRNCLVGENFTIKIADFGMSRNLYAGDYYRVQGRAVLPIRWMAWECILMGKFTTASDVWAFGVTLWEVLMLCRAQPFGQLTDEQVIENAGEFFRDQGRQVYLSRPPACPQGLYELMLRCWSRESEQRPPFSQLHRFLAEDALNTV
Sequence of Proto-oncogene tyrosine-protein kinase Src (P12931 2-536 limits assumed): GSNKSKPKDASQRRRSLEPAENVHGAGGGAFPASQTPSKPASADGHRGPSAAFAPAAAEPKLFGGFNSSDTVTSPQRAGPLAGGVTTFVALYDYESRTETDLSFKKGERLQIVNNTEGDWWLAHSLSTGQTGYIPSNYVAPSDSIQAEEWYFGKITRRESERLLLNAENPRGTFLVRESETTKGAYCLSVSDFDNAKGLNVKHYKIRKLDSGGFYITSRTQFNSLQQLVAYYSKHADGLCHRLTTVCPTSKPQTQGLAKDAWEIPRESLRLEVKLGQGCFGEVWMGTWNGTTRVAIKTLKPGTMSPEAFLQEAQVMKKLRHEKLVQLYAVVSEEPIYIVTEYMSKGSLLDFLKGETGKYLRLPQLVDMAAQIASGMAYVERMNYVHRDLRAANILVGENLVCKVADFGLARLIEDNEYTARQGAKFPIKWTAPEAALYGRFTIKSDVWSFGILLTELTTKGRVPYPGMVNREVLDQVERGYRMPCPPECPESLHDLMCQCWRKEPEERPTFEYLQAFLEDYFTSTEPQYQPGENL
Sequence of Mitogen-activated protein kinase kinase kinase kinase 4 (O95819 whole entry): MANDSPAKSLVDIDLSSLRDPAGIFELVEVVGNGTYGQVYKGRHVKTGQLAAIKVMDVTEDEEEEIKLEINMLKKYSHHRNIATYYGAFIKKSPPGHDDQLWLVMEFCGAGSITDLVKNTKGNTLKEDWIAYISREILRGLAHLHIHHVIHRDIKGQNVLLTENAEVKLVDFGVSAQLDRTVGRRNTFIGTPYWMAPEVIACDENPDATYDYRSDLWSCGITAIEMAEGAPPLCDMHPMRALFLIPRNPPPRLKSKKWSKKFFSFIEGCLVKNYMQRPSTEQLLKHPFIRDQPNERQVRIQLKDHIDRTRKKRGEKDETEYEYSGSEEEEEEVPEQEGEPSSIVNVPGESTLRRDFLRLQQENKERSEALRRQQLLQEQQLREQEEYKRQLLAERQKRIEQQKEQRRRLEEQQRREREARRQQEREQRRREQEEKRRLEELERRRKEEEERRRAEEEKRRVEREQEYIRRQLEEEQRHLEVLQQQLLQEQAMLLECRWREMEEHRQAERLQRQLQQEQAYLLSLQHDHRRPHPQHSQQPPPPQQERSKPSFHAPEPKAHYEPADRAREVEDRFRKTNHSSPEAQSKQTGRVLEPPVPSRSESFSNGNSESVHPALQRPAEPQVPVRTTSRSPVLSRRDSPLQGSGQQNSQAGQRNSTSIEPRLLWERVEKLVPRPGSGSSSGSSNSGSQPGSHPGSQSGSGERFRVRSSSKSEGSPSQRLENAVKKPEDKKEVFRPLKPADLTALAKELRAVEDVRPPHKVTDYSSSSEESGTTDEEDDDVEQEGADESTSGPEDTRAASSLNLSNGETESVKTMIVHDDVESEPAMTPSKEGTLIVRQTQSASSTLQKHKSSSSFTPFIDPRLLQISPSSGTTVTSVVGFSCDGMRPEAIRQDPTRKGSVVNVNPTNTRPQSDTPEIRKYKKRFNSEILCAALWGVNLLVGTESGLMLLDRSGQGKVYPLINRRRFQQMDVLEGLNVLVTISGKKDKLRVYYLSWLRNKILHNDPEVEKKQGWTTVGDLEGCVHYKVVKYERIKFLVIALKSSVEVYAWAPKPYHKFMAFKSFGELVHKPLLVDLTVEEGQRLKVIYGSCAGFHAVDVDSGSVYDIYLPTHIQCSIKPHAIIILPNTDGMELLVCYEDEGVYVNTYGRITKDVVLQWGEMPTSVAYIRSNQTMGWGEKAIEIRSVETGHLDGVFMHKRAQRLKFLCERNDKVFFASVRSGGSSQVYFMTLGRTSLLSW
Sequence of Proto-oncogene tyrosine-protein kinase receptor Ret (Homo sapiens) (P07949 whole entry, the tested form may be a part): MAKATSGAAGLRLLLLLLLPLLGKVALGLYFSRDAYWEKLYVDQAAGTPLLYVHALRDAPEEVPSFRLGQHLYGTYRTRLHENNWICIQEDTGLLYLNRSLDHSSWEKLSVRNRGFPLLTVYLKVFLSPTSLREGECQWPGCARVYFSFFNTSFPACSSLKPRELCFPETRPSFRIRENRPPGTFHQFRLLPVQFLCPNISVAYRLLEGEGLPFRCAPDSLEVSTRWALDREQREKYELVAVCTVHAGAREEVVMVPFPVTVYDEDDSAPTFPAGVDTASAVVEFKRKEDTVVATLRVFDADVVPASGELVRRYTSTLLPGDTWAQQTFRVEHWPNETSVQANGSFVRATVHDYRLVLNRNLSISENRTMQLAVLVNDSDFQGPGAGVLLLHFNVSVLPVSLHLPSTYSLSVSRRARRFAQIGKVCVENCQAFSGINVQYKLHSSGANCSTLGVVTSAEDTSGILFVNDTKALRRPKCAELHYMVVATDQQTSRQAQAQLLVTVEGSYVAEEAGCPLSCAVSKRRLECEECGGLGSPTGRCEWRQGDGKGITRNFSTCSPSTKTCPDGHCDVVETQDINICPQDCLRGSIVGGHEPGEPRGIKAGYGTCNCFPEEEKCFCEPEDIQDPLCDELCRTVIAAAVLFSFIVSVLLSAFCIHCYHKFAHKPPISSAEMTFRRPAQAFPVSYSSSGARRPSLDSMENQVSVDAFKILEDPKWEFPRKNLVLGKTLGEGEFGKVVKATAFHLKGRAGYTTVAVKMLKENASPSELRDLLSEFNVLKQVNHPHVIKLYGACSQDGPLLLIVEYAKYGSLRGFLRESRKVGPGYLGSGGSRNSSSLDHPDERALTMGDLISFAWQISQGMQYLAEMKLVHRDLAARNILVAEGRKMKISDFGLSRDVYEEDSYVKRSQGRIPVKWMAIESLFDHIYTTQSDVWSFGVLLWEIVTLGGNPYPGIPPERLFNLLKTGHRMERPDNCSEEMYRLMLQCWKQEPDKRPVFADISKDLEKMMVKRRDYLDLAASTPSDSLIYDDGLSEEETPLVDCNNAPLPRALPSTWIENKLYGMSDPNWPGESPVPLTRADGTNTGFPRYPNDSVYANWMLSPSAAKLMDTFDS
Sequence of Mitogen-activated protein kinase kinase kinase 3 (Q99759 whole entry): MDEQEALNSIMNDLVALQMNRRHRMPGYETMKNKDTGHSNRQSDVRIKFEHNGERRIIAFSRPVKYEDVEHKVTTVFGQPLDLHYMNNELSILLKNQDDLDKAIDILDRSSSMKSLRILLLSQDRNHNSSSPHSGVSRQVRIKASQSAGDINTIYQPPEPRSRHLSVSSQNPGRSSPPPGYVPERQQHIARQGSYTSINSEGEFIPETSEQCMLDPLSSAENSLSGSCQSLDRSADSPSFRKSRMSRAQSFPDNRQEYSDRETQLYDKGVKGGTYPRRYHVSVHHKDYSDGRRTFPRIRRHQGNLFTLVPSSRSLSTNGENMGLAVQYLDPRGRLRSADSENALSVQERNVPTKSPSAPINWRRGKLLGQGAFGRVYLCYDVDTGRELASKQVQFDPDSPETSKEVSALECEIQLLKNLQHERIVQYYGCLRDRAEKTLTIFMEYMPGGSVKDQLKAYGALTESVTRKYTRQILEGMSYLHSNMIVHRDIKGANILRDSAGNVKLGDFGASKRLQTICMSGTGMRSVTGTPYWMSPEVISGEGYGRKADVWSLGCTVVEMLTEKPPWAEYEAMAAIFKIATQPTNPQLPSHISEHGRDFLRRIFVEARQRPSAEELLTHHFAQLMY
Sequence of 5-azacytidine-induced protein 2 (Q9H6S1 whole entry): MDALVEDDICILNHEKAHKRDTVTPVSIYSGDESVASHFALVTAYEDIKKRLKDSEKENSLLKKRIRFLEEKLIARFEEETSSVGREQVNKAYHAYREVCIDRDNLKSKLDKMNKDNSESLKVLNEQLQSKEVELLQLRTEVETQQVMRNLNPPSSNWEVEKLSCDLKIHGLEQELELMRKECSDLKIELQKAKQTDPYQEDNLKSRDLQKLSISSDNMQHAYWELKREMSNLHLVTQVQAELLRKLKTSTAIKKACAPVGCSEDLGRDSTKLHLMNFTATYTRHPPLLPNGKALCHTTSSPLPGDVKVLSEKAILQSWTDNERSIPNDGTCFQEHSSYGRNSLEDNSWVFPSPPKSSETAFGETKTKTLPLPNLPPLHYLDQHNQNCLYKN

What is called Papp A→B is the apparent permeability from the apical to the basolateral side of a cell layer. Turning to `COc1cc2c(Oc3ccc(NS(=O)(=O)c4cc(F)ccc4F)cc3F)ccnc2cc1OCCCN1CCN(C)CC1`, the Activity in the data set on MDA-MB-231 is on record as 65.7%; in data set [3], “Toxic”. Also, the Papp A→B at 2 h, 10 µM in [1] came out at 7.4 ×10⁻⁶ cm/s. The “Kd(free)” value is 3750 nM in data set [2], over 7651 nM in data set [6], 3133 nM in [7] and 254 nM in data set [8]. For the same compound, in data set [4], the fraction unbound was 0.028. Moreover, the Vd in data set [5] came out at 10.2 L/kg.

Turning to `COc1cc2c(Oc3ccc(NS(=O)(=O)c4c(F)cccc4F)cc3F)ccnc2cc1OCCCN1CCN(C)CC1`, the “Kd(free)” value at LIM domain kinase 2 is 2784 nM; in data set [9], 6 nM; in data set [10], 539 nM; in data set [11], 2982 nM; in data set [12], 3273 nM; in data set [13], 2090 nM. Besides, the “Kd(free)” value in data set [8] amounted to 96 nM.

As for `COc1cc2c(Oc3ccc(NS(=O)(=O)c4ccccc4C(F)(F)F)cc3F)ccnc2cc1OCCCN1CCN(C)CC1`, the inhibition entry in data set [14], in [15], in data set [16], in data set [17], in data set [18] and in data set [19] was “Active” each time. Besides, the inhibition entry in [20] is “Active”.

For orientation: T/C means the result in the treated group divided by that in the control group, in per cent. On to `COc1cc2c(Oc3ccc(NS(=O)(=O)c4cc(F)ccc4F)cc3F)ccnc2cc1OCCCN1CCCC(C)C1` (configuration not stated), for which, in data set [1], the Papp A→B at 2 h, 10 µM worked out at 2.4 ×10⁻⁶ cm/s. In [4], the fraction unbound is 0.041. Moreover, in data set [21], the T/C was determined as 127%. Moreover, the minimal effective dose in data set [22] worked out at 5 mg/kg.
